Data on 4 molecules can be found in ChEMBL document CHEMBL3774321, “Systematic diversification of benzylidene heterocycles yields novel inhibitor scaffolds selective for Dyrk1A, Clk1 and CK2” (Eur J Med Chem, 2016).

Assay [1] has as its target Phosphatidylinositol 4,5-bisphosphate 3-kinase catalytic subunit gamma isoform (Homo sapiens, UniProt P48736). The assay is described as follows: Inhibition of PI3K p110gamma (unknown origin).
Assay [2] deals with Dual specificity protein kinase CLK4 (Homo sapiens, UniProt Q9HAZ1). As to the kind of experiment: Inhibition of full length recombinant human GST-tagged CLK4 expressed in baculovirus expression system by lantha screen kinase binding assay. The essentials: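 LanthaScreen binding format: test compound competes with an Alexa Fluor-conjugated tracer for the ATP site. IC50 derived from this displacement, not from peptide phosphorylation.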
Dual specificity protein kinase CLK4, sequence (Q9HAZ1 whole entry): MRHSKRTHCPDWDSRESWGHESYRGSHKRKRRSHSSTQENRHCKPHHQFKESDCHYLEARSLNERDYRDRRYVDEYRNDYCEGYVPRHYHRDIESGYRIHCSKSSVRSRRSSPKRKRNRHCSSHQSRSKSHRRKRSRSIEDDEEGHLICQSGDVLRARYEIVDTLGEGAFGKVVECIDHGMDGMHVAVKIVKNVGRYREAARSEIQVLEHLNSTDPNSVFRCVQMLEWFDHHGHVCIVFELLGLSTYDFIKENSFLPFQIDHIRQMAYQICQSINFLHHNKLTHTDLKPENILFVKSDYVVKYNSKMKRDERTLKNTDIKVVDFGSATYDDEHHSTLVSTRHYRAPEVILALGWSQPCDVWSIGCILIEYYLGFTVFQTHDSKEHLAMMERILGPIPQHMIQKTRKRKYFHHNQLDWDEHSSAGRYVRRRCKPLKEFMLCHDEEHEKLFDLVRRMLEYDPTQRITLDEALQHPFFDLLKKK

The target in assay [3] is T1, Serine/threonine-protein kinase haspin (Homo sapiens) (UniProt Q8TF76).
T1 sequence (whole entry): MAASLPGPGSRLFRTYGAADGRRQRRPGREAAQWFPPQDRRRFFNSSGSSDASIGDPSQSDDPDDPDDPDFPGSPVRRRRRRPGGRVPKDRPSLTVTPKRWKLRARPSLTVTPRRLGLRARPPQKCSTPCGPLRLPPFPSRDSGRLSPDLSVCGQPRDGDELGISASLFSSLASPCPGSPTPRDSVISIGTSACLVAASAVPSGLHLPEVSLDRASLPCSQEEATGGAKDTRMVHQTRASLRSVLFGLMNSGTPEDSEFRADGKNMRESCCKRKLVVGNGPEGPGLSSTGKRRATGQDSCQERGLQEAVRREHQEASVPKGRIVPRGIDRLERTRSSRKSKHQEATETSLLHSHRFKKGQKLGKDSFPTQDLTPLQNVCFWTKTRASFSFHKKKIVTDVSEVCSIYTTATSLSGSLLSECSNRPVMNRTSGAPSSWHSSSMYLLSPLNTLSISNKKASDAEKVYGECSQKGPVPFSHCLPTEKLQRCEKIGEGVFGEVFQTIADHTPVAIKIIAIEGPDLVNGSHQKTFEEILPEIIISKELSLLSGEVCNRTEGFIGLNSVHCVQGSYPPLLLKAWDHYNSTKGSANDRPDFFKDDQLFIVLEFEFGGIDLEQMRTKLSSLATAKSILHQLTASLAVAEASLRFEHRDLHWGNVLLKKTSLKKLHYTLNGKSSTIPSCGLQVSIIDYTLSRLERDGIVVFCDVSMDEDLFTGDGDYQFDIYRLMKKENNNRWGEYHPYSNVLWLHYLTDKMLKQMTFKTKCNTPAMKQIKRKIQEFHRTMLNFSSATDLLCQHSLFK
As to the kind of experiment: Inhibition of Haspin (unknown origin) at 1 uM relative to control. The gist of the method:
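Single-point screen at 1 μM compound. Percent inhibition is the mean of two separate measurements, each run in duplicate.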

In assay [4] the target is Phosphatidylinositol 4,5-bisphosphate 3-kinase catalytic subunit delta isoform (Homo sapiens, UniProt O00329). As to the kind of experiment: Inhibition of PI3K p110delta (unknown origin).
Assay [5] has as its target T2, Myosin light chain kinase 2, skeletal/cardiac muscle (Homo sapiens, UniProt Q9H1R3). The assay is described as follows: Inhibition of full length recombinant human N-terminal GST-tagged skeletal MYLK2 expressed in baculovirus expression system at 5 uM by lantha screen kinase binding assay relative to control. The essentials:
(§1)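 Binding-displacement format: the compound competes with an Alexa Fluor-conjugated tracer for binding to the kinase ATP site, rather than a peptide phosphorylation read-out.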

The target in assay [6] is T3, Phosphatidylinositol 4,5-bisphosphate 3-kinase catalytic subunit delta isoform (Homo sapiens) (UniProt O00329).
T3 sequence (whole entry): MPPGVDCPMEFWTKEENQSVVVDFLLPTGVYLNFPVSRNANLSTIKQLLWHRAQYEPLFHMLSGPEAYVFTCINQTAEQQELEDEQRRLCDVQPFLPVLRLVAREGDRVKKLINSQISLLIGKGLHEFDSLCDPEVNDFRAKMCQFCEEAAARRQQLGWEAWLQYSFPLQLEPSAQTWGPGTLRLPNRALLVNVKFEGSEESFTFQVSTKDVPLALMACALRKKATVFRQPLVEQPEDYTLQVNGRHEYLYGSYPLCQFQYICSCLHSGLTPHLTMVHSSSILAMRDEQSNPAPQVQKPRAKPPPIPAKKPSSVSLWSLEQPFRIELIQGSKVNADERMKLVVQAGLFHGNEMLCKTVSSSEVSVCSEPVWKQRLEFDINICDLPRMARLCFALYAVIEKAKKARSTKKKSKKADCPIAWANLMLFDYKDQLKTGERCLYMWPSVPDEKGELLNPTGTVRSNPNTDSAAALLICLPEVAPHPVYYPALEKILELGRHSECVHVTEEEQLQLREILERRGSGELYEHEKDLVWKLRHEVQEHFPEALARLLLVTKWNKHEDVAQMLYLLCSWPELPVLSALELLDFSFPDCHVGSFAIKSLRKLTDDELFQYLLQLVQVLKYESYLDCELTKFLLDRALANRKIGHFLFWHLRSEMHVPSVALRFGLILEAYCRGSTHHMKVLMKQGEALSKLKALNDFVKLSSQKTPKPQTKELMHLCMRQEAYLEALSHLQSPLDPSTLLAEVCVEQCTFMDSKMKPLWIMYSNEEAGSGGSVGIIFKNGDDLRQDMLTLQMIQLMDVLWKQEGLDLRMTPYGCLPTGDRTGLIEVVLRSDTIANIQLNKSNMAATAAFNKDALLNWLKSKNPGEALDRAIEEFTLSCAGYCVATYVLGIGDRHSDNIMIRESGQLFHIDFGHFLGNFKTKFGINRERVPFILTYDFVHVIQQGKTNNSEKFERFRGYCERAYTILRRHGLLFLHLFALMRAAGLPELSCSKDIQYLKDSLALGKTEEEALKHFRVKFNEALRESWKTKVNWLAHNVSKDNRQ
The note with it: 1 uM.

The target in assay [7] is T1, Serine/threonine-protein kinase haspin (Homo sapiens). As to the kind of experiment: Inhibition of Haspin (unknown origin) at 5 uM relative to control.
The target of assay [8] is Phosphatidylinositol 4,5-bisphosphate 3-kinase catalytic subunit alpha isoform (Homo sapiens, UniProt P42336). The assay is described as follows: Inhibition of PI3K p110alpha (unknown origin) at 5 uM relative to control.
Phosphatidylinositol 4,5-bisphosphate 3-kinase catalytic subunit alpha isoform, sequence (P42336 whole entry, canonical isoform): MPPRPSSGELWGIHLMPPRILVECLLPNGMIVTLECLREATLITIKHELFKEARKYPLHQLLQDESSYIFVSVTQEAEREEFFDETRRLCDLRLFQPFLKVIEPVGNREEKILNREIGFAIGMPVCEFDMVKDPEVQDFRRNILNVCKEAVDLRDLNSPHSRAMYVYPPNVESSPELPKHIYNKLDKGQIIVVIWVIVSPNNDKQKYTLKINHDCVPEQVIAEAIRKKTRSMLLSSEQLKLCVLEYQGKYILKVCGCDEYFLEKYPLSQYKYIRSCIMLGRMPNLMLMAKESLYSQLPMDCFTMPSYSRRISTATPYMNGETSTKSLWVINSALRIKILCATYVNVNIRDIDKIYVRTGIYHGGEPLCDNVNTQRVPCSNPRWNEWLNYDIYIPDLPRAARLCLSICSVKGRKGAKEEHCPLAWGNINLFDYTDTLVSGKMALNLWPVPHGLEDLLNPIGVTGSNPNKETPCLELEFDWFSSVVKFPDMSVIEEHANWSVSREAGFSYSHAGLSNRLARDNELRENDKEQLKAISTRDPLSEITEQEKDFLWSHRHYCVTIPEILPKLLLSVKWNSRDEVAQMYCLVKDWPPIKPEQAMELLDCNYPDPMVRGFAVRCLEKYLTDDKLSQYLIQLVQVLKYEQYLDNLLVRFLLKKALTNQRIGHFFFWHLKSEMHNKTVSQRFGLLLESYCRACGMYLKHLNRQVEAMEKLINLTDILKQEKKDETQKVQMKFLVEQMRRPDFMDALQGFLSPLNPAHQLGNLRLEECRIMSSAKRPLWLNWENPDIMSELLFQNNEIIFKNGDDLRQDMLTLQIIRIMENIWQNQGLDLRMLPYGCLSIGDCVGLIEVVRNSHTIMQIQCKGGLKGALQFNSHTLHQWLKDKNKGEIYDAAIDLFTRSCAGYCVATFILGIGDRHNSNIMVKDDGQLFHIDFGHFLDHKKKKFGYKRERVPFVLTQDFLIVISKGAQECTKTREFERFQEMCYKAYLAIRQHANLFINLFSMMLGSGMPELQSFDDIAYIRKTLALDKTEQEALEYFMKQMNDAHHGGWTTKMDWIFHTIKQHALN
Assay [9] deals with T3, Phosphatidylinositol 4,5-bisphosphate 3-kinase catalytic subunit delta isoform (Homo sapiens). The assay is described as follows: Inhibition of PI3K p110delta (unknown origin) at 5 uM relative to control.
The target of assay [10] is Mitogen-activated protein kinase 14 (Homo sapiens) (UniProt Q16539). The assay is described as follows: Inhibition of full length recombinant human GST-tagged MAPK14 expressed in Escherichia coli at 1 uM by lantha screen kinase binding assay relative to control.
Mitogen-activated protein kinase 14 (Homo sapiens), sequence (Q16539 whole entry): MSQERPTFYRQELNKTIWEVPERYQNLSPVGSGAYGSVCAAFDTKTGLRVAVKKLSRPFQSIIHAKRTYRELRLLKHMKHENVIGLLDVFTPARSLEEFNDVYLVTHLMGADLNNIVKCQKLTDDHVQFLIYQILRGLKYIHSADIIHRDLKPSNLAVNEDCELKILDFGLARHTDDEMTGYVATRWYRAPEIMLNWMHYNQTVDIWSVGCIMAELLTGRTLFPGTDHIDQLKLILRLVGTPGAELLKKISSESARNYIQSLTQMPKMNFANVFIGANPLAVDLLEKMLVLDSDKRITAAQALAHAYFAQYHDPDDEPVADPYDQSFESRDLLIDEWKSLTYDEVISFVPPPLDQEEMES
In assay [11] the target is T2, Myosin light chain kinase 2, skeletal/cardiac muscle. The assay is described as follows: Inhibition of full length recombinant human N-terminal GST-tagged MLCK expressed in baculovirus expression system by lantha screen kinase binding assay. The essentials:
as §1

Assay [12] concerns the target Serine/threonine-protein kinase pim-2 (Homo sapiens) (UniProt Q9P1W9). The assay is described as follows: Inhibition of full length recombinant human GST-tagged PIM2 expressed in baculovirus expression system at 1 uM by lantha screen kinase binding assay relative to control.
Assay [13] has as its target Mitogen-activated protein kinase 8 (Homo sapiens) (UniProt P45983). The assay is described as follows: Inhibition of full length recombinant human His-tagged MAPK8 expressed in baculovirus expression system at 1 uM by lantha screen kinase binding assay relative to control. The gist of the method:
as §1

For assay [14], the target named is Serine/threonine-protein kinase 17A (Homo sapiens) (UniProt Q9UEE5). The assay is described as follows: Inhibition of STK17A (unknown origin) at 1 uM relative to control.
Serine/threonine-protein kinase 17A (Homo sapiens), sequence (Q9UEE5 whole entry): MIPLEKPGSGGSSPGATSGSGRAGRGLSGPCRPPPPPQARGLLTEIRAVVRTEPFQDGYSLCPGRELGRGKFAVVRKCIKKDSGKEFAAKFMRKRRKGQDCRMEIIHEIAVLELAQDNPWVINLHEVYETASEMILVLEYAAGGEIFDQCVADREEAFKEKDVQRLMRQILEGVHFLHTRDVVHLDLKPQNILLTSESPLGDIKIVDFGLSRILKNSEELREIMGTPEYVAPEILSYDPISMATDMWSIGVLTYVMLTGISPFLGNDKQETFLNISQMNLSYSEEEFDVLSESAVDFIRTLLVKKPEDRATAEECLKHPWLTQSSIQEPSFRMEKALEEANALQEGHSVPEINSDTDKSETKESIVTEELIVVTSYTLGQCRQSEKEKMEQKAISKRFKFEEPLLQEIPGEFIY

Structures are written as SMILES. Activity calls are given as the source filed them. No cut-off for these calls is given here.

What is called IC50 is the point on the concentration scale where inhibition reaches its midpoint. A word on the inhibition: it is the share of the control response that was lost under treatment.

Phosphatidylinositol 4,5-bisphosphate 3-kinase catalytic subunit gamma isoform, sequence (P48736 whole entry, canonical isoform): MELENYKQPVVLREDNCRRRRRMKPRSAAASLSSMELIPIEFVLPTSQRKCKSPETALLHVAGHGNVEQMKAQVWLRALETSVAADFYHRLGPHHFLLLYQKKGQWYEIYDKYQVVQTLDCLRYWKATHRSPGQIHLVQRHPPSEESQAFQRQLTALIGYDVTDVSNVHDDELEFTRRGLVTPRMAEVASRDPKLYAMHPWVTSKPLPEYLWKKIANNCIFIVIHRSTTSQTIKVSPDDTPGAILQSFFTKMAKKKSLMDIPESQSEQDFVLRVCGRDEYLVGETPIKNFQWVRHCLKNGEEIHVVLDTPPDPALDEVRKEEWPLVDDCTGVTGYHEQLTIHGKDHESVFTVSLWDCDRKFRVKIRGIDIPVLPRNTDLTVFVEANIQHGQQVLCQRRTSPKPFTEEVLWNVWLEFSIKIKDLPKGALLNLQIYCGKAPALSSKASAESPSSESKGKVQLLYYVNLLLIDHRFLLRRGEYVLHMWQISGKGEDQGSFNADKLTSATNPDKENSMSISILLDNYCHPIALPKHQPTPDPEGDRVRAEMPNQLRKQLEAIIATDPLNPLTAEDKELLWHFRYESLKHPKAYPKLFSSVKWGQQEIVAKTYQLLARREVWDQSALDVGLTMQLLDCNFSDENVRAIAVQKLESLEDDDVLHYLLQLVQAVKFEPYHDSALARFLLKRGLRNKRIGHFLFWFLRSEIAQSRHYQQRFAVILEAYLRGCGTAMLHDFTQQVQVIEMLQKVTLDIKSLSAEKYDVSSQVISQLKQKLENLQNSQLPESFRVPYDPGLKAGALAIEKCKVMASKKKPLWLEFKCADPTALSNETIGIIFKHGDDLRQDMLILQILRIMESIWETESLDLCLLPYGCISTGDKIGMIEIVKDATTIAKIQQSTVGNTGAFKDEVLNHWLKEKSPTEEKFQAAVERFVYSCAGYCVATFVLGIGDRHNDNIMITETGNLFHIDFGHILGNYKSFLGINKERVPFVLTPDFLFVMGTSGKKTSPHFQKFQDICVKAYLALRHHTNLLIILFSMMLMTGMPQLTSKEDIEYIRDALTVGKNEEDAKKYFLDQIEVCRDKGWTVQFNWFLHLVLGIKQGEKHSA
T2 sequence (Q9H1R3 whole entry): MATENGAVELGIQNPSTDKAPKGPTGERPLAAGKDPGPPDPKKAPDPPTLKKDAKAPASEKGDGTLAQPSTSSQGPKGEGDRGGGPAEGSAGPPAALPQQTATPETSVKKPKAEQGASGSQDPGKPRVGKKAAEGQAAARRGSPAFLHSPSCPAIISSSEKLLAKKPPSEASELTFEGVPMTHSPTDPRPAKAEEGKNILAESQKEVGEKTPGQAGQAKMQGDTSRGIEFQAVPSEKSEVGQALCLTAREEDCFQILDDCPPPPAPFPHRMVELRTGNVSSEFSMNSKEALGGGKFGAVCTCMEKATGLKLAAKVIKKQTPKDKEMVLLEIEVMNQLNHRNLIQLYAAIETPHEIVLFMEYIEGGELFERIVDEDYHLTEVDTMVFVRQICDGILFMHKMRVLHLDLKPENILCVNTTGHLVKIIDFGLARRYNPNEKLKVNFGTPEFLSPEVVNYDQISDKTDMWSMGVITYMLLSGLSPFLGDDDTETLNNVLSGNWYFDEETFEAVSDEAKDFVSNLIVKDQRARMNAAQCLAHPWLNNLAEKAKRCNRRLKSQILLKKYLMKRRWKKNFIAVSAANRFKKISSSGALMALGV
Serine/threonine-protein kinase pim-2 (Homo sapiens), sequence (Q9P1W9 whole entry, looked up): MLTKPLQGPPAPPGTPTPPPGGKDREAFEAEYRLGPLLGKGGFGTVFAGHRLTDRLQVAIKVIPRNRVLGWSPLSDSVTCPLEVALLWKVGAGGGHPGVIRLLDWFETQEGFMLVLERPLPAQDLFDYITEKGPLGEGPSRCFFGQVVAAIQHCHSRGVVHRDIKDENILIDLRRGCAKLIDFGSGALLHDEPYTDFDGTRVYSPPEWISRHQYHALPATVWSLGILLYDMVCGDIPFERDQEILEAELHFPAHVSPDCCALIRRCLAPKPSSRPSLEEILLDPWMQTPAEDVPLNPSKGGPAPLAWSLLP
Mitogen-activated protein kinase 8 (Homo sapiens), sequence (P45983 whole entry): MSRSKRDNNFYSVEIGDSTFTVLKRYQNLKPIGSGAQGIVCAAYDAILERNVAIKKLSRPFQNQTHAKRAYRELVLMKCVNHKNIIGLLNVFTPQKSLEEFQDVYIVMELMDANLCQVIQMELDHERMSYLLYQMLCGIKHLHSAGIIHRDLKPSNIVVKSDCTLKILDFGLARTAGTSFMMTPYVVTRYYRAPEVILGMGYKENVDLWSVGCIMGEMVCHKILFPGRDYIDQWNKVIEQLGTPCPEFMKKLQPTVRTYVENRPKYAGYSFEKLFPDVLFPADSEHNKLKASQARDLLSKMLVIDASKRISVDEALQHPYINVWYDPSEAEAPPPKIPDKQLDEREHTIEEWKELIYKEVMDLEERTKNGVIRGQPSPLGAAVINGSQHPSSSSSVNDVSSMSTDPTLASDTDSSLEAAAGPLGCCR

Turning to `O=C1NC(=S)S/C1=C\c1ccc2ncsc2c1`, the IC50 in [1] amounted to 2.3 nM; in assay [2] it was 31.8 nM; in assay [4], 12.4 nM. Further, the inhibition in [3] is 93%; in assay [6], 90%. For the same molecule, the inhibition entry in [5] is “inactive”.

As for `O=C1OCC/C1=C\c1ccc2ncsc2c1`, the inhibition worked out at 75% in assay [7], 90% in assay [8] and 77% in [9].

As to `O=C1NC(=S)S/C1=C\c1ccc2ncccc2c1`, the IC50 turned out to be 2.3 nM in assay [1], 17.8 nM in assay [2], 157 nM in assay [11] and 16.1 nM in assay [4]. The inhibition in assay [10] came out at 6%; in assay [3], 93%; in assay [12], 31%; in assay [13], 7%; in assay [14] it was 97%; in assay [6], 97%.

Regarding `CC1C/C(=C\c2ccc3c(c2)CCO3)C(=O)O1` (configuration not stated), the inhibition is 43% in assay [7], 84% in assay [8] and 73% in assay [9].
